Test results as given in ChEMBL document CHEMBL1667822, “Selective antagonists of mouse trace amine-associated receptor 1 (mTAAR1): discovery of EPPTB (RO5212773)” (Bioorg Med Chem Lett, 2011).

How the values were obtained:
[1] = molecular target: T1, Trace amine-associated receptor 1 (Mus musculus, UniProt Q923Y8); experiment: Antagonist activity at mouse TAAR1 assessed as reversal of endogenous beta-PEA effect; format: functional
Procedure, shortened: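 Mouse TAAR1 antagonist dose–response run as an in vitro cAMP functional assay. Efficacy is the reversal of the effect of the endogenous agonist β-PEA, with 100% efficacy defined as 0% min% stim. Values are averages of at least two independent experiments.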

[2] = molecular target: Trace amine-associated receptor 1 (Mus musculus) (UniProt Q923Y8); experiment: Antagonist activity at mouse TAAR1 assessed as residual stimulation by in vitro cAMP functional assay relative to control; set-up: concentration or dose not given beside the values
Procedure, shortened: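 Mouse TAAR1 in vitro cAMP functional assay using the endogenous agonist β-PEA. The read-out is the residual β-PEA stimulation remaining at the maximum test-compound concentration. Values are averages of at least two independent experiments.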

[3] = molecular target: T1, Trace amine-associated receptor 1; experiment: Inhibition of mouse TAAR1
[4] = molecular target: Trace amine-associated receptor 1 (Rattus norvegicus, UniProt Q923Y9); experiment: Inhibition of rat TAAR1
Procedure, shortened: (§1)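 In vitro cAMP functional assay with antagonism read as reversal of the response to the endogenous agonist beta-PEA. Efficacy was scaled so that 100% equals 0% minimum stimulation. Residual beta-PEA stimulation was taken at the highest test-compound concentration. Values are means of at least two independent experiments, with duplicates typically within a twofold margin.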

Liver microsomes = experiment: Intrinsic clearance in human liver microsomes measured per mg of protein; format: ADME, Microsome
Procedure, shortened: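 In vitro incubation with human liver microsomes. Intrinsic clearance is expressed per mg microsomal protein per minute.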

[5] = molecular target: T2, Trace amine-associated receptor 1 (Homo sapiens, UniProt Q96RJ0); experiment: Antagonist activity at human TAAR1 assessed as reversal of endogenous beta-PEA effect; format: functional; procedure, shortened: as §1
T2 sequence (Q96RJ0 whole entry): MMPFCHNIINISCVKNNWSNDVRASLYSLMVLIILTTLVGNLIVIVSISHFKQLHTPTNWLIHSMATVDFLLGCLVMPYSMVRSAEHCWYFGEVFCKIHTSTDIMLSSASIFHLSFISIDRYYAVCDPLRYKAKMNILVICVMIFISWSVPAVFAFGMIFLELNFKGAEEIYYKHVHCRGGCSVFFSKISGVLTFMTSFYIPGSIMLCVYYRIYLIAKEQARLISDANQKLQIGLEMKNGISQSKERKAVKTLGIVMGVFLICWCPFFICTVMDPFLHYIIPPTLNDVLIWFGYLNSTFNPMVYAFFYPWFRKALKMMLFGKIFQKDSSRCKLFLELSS

[6] = Aqueous solubility of the compound; format: physicochemical; conditions: buffer
[7] = Intrinsic clearance in mouse liver microsomes measured per mg of protein; format: ADME, Microsome
Procedure, shortened: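 Intrinsic clearance from in vitro incubation of compound with mouse liver microsomes, expressed per mg microsomal protein.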

[8] = molecular target: T2, Trace amine-associated receptor 1; experiment: Inhibition of human TAAR1; procedure, shortened: as §1
[9] = Lipophilicity, log D of the compound; format: physicochemical; conditions: octanol/water

T1 sequence (Q923Y8 whole entry): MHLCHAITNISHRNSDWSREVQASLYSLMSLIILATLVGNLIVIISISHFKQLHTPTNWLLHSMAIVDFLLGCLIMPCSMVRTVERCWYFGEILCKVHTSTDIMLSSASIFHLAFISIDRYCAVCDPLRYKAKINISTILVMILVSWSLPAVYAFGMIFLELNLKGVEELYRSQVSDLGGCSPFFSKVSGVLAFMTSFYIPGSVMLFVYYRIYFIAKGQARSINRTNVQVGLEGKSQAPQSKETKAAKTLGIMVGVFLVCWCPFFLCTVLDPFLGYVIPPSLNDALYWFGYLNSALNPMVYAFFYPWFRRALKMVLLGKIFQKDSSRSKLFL
Sequence of Trace amine-associated receptor 1 (Mus musculus) (Q923Y8 whole entry): as above
Sequence of Trace amine-associated receptor 1 (Rattus norvegicus, UniProt Q923Y9) (Q923Y9 whole entry): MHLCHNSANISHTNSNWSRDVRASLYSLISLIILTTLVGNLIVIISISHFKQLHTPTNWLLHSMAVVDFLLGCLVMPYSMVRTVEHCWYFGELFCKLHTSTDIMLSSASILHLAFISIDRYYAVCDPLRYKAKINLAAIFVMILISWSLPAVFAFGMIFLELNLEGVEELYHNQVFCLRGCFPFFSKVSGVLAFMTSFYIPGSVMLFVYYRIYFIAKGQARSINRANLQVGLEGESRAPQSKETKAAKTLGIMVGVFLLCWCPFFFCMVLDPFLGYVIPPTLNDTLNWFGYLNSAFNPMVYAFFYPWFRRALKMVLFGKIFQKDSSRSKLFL

IC50 [1] | Activity [2] | Ki [3] | Structure (SMILES) | further results
13 nM | 14% | – | CCCNc1ccc(C(=O)Nc2cccc(OC)c2)cc1[N+](=O)[O-] | –
245 nM | 0% | – | O=C(Nc1cccc(Cl)c1)c1ccc(N2CCCC2)c(C(F)(F)F)c1 | –
– | – | 229 nM | COc1cccc(NC(=O)c2ccc(F)c(F)c2)c1 | –
– | – | 164 nM | COc1cccc(NC(=O)c2ccc(N3CCN(C)CC3)c([N+](=O)[O-])c2)c1 | –
– | – | 25 nM | COc1cccc(NC(=O)c2ccc(Cl)c(Cl)c2)c1 | –
43 nM | 0% | – | COc1cccc(NC(=O)c2ccc(Br)c([N+](=O)[O-])c2)c1 | –
14 nM | 3% | – | COc1cccc(NC(=O)c2ccc(NCc3ccccc3)c([N+](=O)[O-])c2)c1 | –
175 nM | 0% | – | COc1cccc(NC(=O)c2ccc(Nc3ccccc3)c([N+](=O)[O-])c2)c1 | –
12 nM | 0% | – | COc1cccc(NC(=O)c2ccc(Cl)c([N+](=O)[O-])c2)c1 | –
– | – | – | COc1cccc(NC(=O)c2cnc(N3CCCC3)c(C(F)(F)F)c2)c1 | clearance [7]: 321 µL/min/mg
75 nM | 23% | – | CCNc1ccc(C(=O)Nc2cccc(OC)c2)cc1[N+](=O)[O-] | –
– | – | 1580 nM | COc1cccc(NC(=O)c2ccc(F)c(C)c2)c1 | –
79 nM | 0% | 103 nM | COc1cccc(NC(=O)c2ccc(N3CCOCC3)c([N+](=O)[O-])c2)c1 | logD [9]: 2.7; clearance [7]: 18 µL/min/mg
19 nM | 0% | – | COc1cccc(NC(=O)c2ccc(N3CCCCC3)c([N+](=O)[O-])c2)c1 | –
20 nM | 0% | – | O=C(Nc1cccc(F)c1)c1ccc(N2CCCC2)c(C(F)(F)F)c1 | –
– | – | 6000 nM | COc1cccc(NC(=O)c2cccc(S(C)(=O)=O)c2)c1 | –
– | – | 101 nM | O=C(Nc1cccc(OC(F)(F)F)c1)c1ccc(N2CCCC2)c(C(F)(F)F)c1 | –
– | – | 138 nM | COc1cccc(NC(=O)c2ccc(F)c(OC(F)(F)F)c2)c1 | –
60 nM | 0% | – | COc1cccc(NC(=O)c2ccc(N3CCC(C)CC3)c([N+](=O)[O-])c2)c1 | logD [9]: > 3; clearance (Liver microsomes): 154 µL/min/mg; IC50 [5]: 3790 nM; solubility [6]: < 1 µg/mL; clearance [7]: 396 µL/min/mg; Ki [8]: > 20000 nM
– | – | 82 nM | O=C(Nc1cccc(Oc2ccccc2)c1)c1ccc(N2CCCC2)c(C(F)(F)F)c1 | –

IC50 [1] | Activity [2] | Ki [3] | Structure (SMILES) | further results
– | – | 149 nM | COc1cccc(NC(=O)c2ccc(F)c(C#N)c2)c1 | –
70 nM | 0% | – | Cc1cccc(NC(=O)c2ccc(N3CCCC3)c(C(F)(F)F)c2)c1 | –
27 nM | 0% | 4 nM | CC(C)Oc1cccc(NC(=O)c2ccc(N3CCCC3)c(C(F)(F)F)c2)c1 | –
– | – | – | COc1cccc(NC(=O)c2cnc(N3CCC(C)CC3)c(C(F)(F)F)c2)c1 | logD [9]: > 4; clearance [7]: 107 µL/min/mg
67 nM | 0% | 3 nM | COc1cccc(NC(=O)c2ccc(N3CCCC3)c(C(F)(F)F)c2)c1 | clearance [7]: 341 µL/min/mg
17 nM | 0% | – | COc1cccc(NC(=O)c2ccc(N3CCCC3)c([N+](=O)[O-])c2)c1 | –
– | – | 694 nM | COc1cccc(NC(=O)c2ccc(F)c(S(=O)(=O)N3CCCCC3)c2)c1 | –
– | – | 7430 nM | COc1cccc(NC(=O)c2ccc(F)c(S(N)(=O)=O)c2)c1 | –
– | – | 139 nM | COc1cccc(NC(=O)c2ccc(F)c(C(C)=O)c2)c1 | –
– | – | 262 nM | COc1cccc(NC(=O)c2ccc(-n3cccn3)c([N+](=O)[O-])c2)c1 | –
200 nM | 9% | – | COc1cccc(NC(=O)c2ccc(N3CCC3)c([N+](=O)[O-])c2)c1 | –
665 nM | 0% | 189 nM | COc1cccc(NC(=O)c2cccc([N+](=O)[O-])c2)c1 | –
364 nM | 0% | – | O=C(Nc1cccc(OC(F)(F)C(F)F)c1)c1ccc(N2CCCC2)c(C(F)(F)F)c1 | –
187 nM | 0% | – | O=C(Nc1cccc(OC(F)F)c1)c1ccc(N2CCCC2)c(C(F)(F)F)c1 | –
– | – | 1920 nM | COc1cccc(NC(=O)c2ccc(N)c([N+](=O)[O-])c2)c1 | –
470 nM | 0% | – | CCc1cccc(NC(=O)c2ccc(N3CCCC3)c(C(F)(F)F)c2)c1 | –
568 nM | 0% | – | O=C(Nc1cccc(Br)c1)c1ccc(N2CCCC2)c(C(F)(F)F)c1 | –
142 nM | 0% | – | COc1cccc(NC(=O)c2ccc(NC(C)C)c([N+](=O)[O-])c2)c1 | –
120 nM | 0% | – | CC(=O)c1cccc(NC(=O)c2ccc(N3CCCC3)c(C(F)(F)F)c2)c1 | –

Structure (SMILES) | IC50 [1] | Activity [2] | Ki [3] | further results
COc1cccc(NC(=O)c2ccc(S(=O)(=O)N3CC(C)CC(C)C3)c(F)c2)c1 (racemic) | 6 nM | 28% | 4 nM | Ki [4]: 1390 nM; clearance (Liver microsomes): 538 µL/min/mg; IC50 [5]: > 10000 nM; solubility [6]: < 1 µg/mL; clearance [7]: 1700 µL/min/mg; Ki [8]: > 20000 nM
